Results pooled from the literature.
Lines come from different studies, so protocols differ. In brackets after ≈: the same amount, converted by molar mass.

SMILES | target or system | assay | conditions | measurement | value
O=C(C[C@@H](C(F)F)n1ccc(F)n1)N1CCC(O)(Cn2cnc3c(cnn3-c3ccc(F)cc3)c2=O)CC1 | CAPAN-1 | cell growth or viability, SRB | 2.222 µM, 5 days | viability | 19.8%
C[C@H](N)C(=O)Nc1ccccc1/N=c1\cc(-c2ccc3c(c2)OCCO3)oc2c([N+](=O)[O-])cccc12 | MCF7 | cell growth or viability, CCK-8 | 1 µM | inhibition | 6.59%
CCOC(=O)C1=C(CCl)NC(=O)NC1c1ccc(C)cc1 (stereo not drawn) |  | DPPH scavenging |  | IC50 | 235 µM
Oc1cc2c(cc1O)C(CCc1ccccc1)NCC2 (stereo not drawn) |  | DPPH scavenging, absorbance | 30 min, dark | IC50 | 18 µM
C=CC(=O)ON=C1C=CC(=C(C#N)c2ccccc2)C=C1 | Candidozyma auris | microbial growth, broth dilution | 48 h | MIC | 16 µg/mL (≈ 57.9 µM)
CCOC(=O)C1=C(CSC2=NCCS2)NC(=O)NC1c1ccc(F)cc1 (stereo not drawn) |  | DPPH scavenging |  | IC50 | 157 µM
Oc1cc2c(cc1O)C(Cc1ccccc1)NCC2 (stereo not drawn) |  | DPPH scavenging, absorbance | 30 min, dark | IC50 | 19.7 µM
CCOC(=O)C1=C(CCl)NC(=O)NC1c1ccc(F)cc1F (stereo not drawn) |  | DPPH scavenging |  | IC50 | 117 µM
C[C@H](N)C(=O)Nc1ccccc1/N=c1\cc(-c2ccc3c(c2)OCCO3)oc2c(N)cccc12 | MCF7 | cell growth or viability, CCK-8 | 1 µM | inhibition | 7.27%
CCON=C1C=CC(=C(C#N)c2ccccc2)C=C1 | Candidozyma auris | microbial growth, broth dilution | 48 h | MIC | 256 µg/mL (≈ 1020 µM)
CCOC(=O)C1=C(CCl)NC(=O)NC1c1ccc(OC)cc1 (stereo not drawn) |  | DPPH scavenging |  | IC50 | 150 µM
CCCCCCCCCC1NCCc2cc(O)c(O)cc21 (stereo not drawn) |  | DPPH scavenging, absorbance | 30 min, dark | IC50 | 62 µM
CS(=O)(=O)NCCC(=O)Nc1ccccc1/N=c1\cc(-c2ccc3nc(N)oc3c2)oc2ccccc12 | MCF7 | cell growth or viability, CCK-8 | 1 µM | inhibition | 2%
CCOC(=O)C1=C(CSC2=NCCS2)NC(=O)NC1c1cccc(OC)c1 (stereo not drawn) |  | DPPH scavenging |  | IC50 | 150 µM
C#CCON=C1C=CC(=C(C#N)c2ccccc2)C=C1 | Candidozyma auris | microbial growth, broth dilution | 48 h | MIC | 32 µg/mL (≈ 123 µM)
NCC(=O)Nc1ccccc1/N=c1\cc(-c2ccc3c(c2)OCCO3)oc2cc(F)ccc12 | MCF7 | cell growth or viability, CCK-8 | 1 µM | inhibition | -2.78%
CC(=O)ON=C1C=CC(=C(C#N)c2ccccc2)C=C1 | Candidozyma auris | microbial killing, broth dilution | 48 h | MFC | 16 µg/mL (≈ 60.5 µM)
COCCC(=O)Nc1ccccc1/N=c1\cc(-c2ccc3c(c2)OCO3)oc2ccccc12 | MCF7 | cell growth or viability, CCK-8 | 1 µM | inhibition | 9.24%
COc1cc(C2NCCc3cc(O)c(O)cc32)ccc1O (stereo not drawn) |  | DPPH scavenging, absorbance | 30 min, dark | IC50 | 8.15 µM
CCOC(=O)C1=C(CSC2=NCCS2)NC(=O)NC1c1cccc(C)c1 (stereo not drawn) |  | DPPH scavenging |  | IC50 | 224 µM
C#CCOC(=O)ON=C1C=CC(=C(C#N)c2ccccc2)C=C1 | Candidozyma auris | microbial killing, broth dilution | 48 h | MFC | 32 µg/mL (≈ 105 µM)
O=C1O[C@H]([C@@H](O)CO)C(O)=C1O |  | DPPH scavenging |  | IC50 | 88.4 µM
Oc1ccc(C2NCCc3cc(O)c(O)cc32)cc1O (stereo not drawn) |  | DPPH scavenging, absorbance | 30 min, dark | IC50 | 8.14 µM
N#CC(=C1C=CC(=NOC(=O)OCc2ccccc2)C=C1)c1ccccc1 | Candidozyma auris | microbial killing, broth dilution | 48 h | MFC | 128 µg/mL (≈ 359 µM)
